Assay results reported in PMC4278051 (Journal of Breast Cancer, 2014).

Assays:
[1] = target: T1, TRPV1 (Homo sapiens, UniProt Q8NER1); test: Inhibition of RTX induced ^45Ca^2+ uptake by antagonists in MCF-7; type: cell-based; conditions: in the presence of RTX 2 nM, n=4
[2] = target: transient receptor potential vanilloid 1 (Homo sapiens, UniProt Q8NER1); test: Competition; conditions: inhibition of 1.2 nM ^3[H]RTX binding, MCF-7 membranes, Cheng-Prussoff
[3] = tested on: TRPV1; conditions: ref 23 (Rigoni et al.); cited from earlier work
[4] = tested on: MCF-7 cells; test: MTT reduction proliferation assay; type: cell-based, human; conditions: 2, 24, 48 and 72 hours; for MCF-7 cell growth rate / viability compared to the controls (MTT): increasing concentrations (10^-10-10^-4 M capsaicin, capsazepine; 10^-10-10^-6 M RTX, 5-I-RTX), p<0.05, n=6
In short: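 MCF-7 cells grown in DMEM with 20% FBS were seeded at 5×10^3 cells/100 µL in 96-well plates. Cells were exposed to test compound at increasing concentrations (10-10 up to 10^-4 or 10^-6 M, by compound) and assayed at 2, 24, 48 and 72 h. MTT was added for 4 h at 37 °C, 5% CO2, and formazan was dissolved in DMSO for 10 min at RT. OD was read at 570 nm (n=6, mean±SEM) and analysed by Kruskal-Wallis with Dunn post-test.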

[5] = target: T1, TRPV1; test: ^45Ca^2+ uptake assay, stimulation by agonists in MCF-7; type: cell-based; conditions: for E max of Ca^2+ uptake: 20 minutes at 37℃, 10^-11-10^-3 M, n=4

T1 sequence (Q8NER1 whole entry): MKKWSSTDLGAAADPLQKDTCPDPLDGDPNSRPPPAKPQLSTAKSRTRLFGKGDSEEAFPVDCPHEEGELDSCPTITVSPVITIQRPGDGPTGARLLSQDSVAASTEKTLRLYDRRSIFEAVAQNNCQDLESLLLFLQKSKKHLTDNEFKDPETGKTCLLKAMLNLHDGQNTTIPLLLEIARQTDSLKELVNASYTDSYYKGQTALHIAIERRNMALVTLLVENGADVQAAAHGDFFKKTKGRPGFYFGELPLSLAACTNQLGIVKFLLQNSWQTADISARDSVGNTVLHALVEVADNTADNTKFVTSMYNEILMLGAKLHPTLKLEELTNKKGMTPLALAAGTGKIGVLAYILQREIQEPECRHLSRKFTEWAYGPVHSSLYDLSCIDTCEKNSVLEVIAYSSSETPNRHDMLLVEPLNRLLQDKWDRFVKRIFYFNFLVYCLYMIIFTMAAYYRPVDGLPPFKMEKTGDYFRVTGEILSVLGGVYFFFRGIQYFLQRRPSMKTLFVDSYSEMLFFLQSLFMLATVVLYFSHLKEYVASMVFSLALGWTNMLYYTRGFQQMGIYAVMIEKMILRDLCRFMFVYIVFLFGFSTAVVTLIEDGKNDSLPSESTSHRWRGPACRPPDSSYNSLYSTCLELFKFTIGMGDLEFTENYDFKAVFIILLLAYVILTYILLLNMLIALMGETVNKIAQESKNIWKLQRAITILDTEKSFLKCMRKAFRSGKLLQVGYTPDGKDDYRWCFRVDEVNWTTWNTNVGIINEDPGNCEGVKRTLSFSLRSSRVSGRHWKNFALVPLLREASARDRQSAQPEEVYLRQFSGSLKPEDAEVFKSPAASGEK
transient receptor potential vanilloid 1, sequence (Q8NER1 whole entry): as above

Structure (SMILES)	E max of Ca^2+ influx inhibition [1]	Ki [2]	Potency relative to the antagonist capsazepine (times more potent) [3]	MCF-7 cell growth rate / viability compared to the controls (MTT) [4]	EC50 [5]	Agonist character at TRPV1 expressed in MCF-7, from E max of calcium uptake ([5]; ^45Ca^2+ uptake)	E max of Ca^2+ uptake ([5]; ^45Ca^2+ uptake)	Time dependence of MCF-7 growth inhibition (MTT) [4]
C=C(C)[C@]12C[C@@H](C)[C@@]34O[C@](Cc5ccccc5)(O[C@@H]1[C@@H]3C=C(COC(=O)Cc1cc(I)c(O)c(OC)c1)C[C@]1(O)C(=O)C(C)=C[C@@H]41)O2 [5-I-RTX, 5-iodoresiniferatoxin]	108.3%	0.056 nM	20	significant decrease				
CCCCC/C=C\C/C=C\C/C=C\C/C=C\CCCC(=O)NCCO [Anandamide, anandamide]					110 nM	full agonist	557.0 cpm	
COc1cc(CNC(=O)CCCC/C=C/C(C)C)ccc1O [Capsaicin, capsaicin]				significant decrease			478.8 cpm	
Oc1cc2c(cc1O)CN(C(=S)NCCc1ccc(Cl)cc1)CCC2 [Capsazepine, capsazepine]				significant decrease				
C=C(C)[C@]12C[C@@H](C)[C@@]34O[C@](Cc5ccccc5)(O[C@@H]1[C@@H]3C=C(COC(=O)Cc1ccc(O)c(OC)c1)C[C@]1(O)C(=O)C(C)=C[C@@H]41)O2 [RTX, resiniferatoxin]				significant decrease	24 nM		777.0 cpm	time-dependent behavior
